Paper PMC5110367 (Nature chemical biology, 2016)
Residue numbers refer to the chain shown, from its start. Like-named read-outs stand apart in the source and are kept apart here.

Key:
[1] = biological target: T1, Y314D-Ppara (Mus musculus, UniProt P23204, Y314D); type: cell-based; conditions: Ppara-null astrocytes transduced with lenti-Y314D-Ppara, 4 h
T1 sequence (P23204 1-468 Y314D): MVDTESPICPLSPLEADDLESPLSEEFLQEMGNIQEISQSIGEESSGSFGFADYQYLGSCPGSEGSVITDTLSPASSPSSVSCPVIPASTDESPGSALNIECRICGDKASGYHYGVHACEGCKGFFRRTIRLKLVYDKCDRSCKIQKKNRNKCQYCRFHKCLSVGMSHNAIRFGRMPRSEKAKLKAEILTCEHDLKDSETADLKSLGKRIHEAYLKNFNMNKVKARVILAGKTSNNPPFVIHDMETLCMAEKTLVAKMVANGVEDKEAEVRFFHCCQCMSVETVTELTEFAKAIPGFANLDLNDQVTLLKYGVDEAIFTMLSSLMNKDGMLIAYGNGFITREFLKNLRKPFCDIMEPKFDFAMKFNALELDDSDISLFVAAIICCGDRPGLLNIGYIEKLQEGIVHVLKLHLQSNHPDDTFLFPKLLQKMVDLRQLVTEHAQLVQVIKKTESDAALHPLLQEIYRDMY

[2] = test system: PPRE-driven luciferase activity; assay: PPRE-luciferase assay in Ppara-null astrocytes transduced with empty vector; type: cell-based, mouse; conditions: 4 h
Outline: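 Ppara-null astrocytes came from mixed glial cultures of 7-d-old pups. They were transduced 48 h with empty-vector lentivirions and transfected with tk-PPREx3-Luc reporter. After 24 h they were treated with different doses of test compound for 4 h, then luciferase activity was read. Values are mean ± SD of three independent experiments.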

[3] = biological target: T2, PPARα LBD (Homo sapiens, UniProt Q07869); assay: Lanthascreen TR-FRET PPAR-alpha coactivator assay; type: biochemical
T2 sequence (Q07869 239-466 limits assumed): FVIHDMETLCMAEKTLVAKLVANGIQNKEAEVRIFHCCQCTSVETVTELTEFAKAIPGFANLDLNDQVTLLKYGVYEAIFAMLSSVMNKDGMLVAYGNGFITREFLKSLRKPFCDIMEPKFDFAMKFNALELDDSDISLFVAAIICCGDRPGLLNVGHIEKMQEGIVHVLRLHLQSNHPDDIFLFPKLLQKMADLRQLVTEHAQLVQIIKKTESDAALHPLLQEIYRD

[4] = test system: Ppara-null hippocampal neurons; assay: Dendritic spine density; type: cell-based, mouse; conditions: Ppara-null neurons transduced with lenti-FL-Ppara or lenti-Y464D-Ppara
Outline: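 Ppara-null hippocampal neurons were taken from E18 fetuses and treated with 10 μM AraC to remove glia. They were differentiated 9–10 days, then transduced 48 h with lentivirions carrying GFP (vector), FL-Ppara or Y464D-Ppara. Neurons then received vehicle (DMSO) or test compound for 24 h. They were stained with Dylight-554-phalloidin, and spine density was scored by fluorescence microscopy.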

[5] = test system: CREB promoter; assay: ChIP analyses of the CREB promoter; type: cell-based; conditions: ChIP followed by real-time PCR
[6] = biological target: T3, PPARα (Mus musculus, UniProt P23204); assay: PPRE-driven luciferase assay in primary astrocytes; type: cell-based; conditions: cultured astrocytes, different concentrations, 4 h
T3 sequence (P23204 1-468): T1 sequence (P23204 1-468 Y314D) with D314Y

[7] = test system: PPRE-luciferase activity; type: cell-based, mouse
[8] = biological target: T4, Y314D/Y464D-Ppara (Mus musculus, UniProt P23204, Y314D/Y464D); type: cell-based; conditions: Ppara-null astrocytes transduced with lenti-Y314D/Y464D-Ppara, 4 h
T4 sequence (P23204 1-468 Y314D/Y464D): T1 sequence (P23204 1-468 Y314D) with Y464D

[9] = Ppara-null hippocampal neurons transduced with lenti-Y314D/Y464D-Ppara
[10] = Ppara-null hippocampal neurons transduced with lenti-Y464D-Ppara

| EC50 [3] | SMILES | PPRE-luciferase activity [1] | PPRE-driven luciferase activity [2] | density of dendritic spines [4] | recruitment of PPARα and PGC1α to the CREB promoter [5] | PPRE-luciferase activity [6] | PPRE-luciferase activity [7, 9] | PPRE-luciferase activity [7, 10] | PPRE-luciferase activity [8] |
| --- | --- | --- | --- | --- | --- | --- | --- | --- | --- |
| 5.26 µM | CCCCCCCCCCCCCCCC(N)=O [HEX, hexadecanamide] | partial induction of PPRE-luciferase activity | remained unable to induce PPRE-driven luciferase activity | stimulated the density of spines only when Ppara-null neurons were transduced with lenti-FL-Ppara, but not lenti-Y464D-Ppara | stimulated the recruitment of PPARα and its coactivator PGC1α to the CREB promoter | increased the PPRE-luciferase activity in a dose-dependent manner | completely abrogated the PPRE-luciferase activity | completely abrogated the PPRE-luciferase activity | unable to stimulate PPRE-luciferase activity |
| 4.84 µM | CCCCCCCCC=CCCCCCCCC(N)=O [OCT, 9-octadecenamide] | partial induction of PPRE-luciferase activity | remained unable to induce PPRE-driven luciferase activity | stimulated the density of spines only when Ppara-null neurons were transduced with lenti-FL-Ppara, but not lenti-Y464D-Ppara | stimulated the recruitment of PPARα and its coactivator PGC1α to the CREB promoter | increased the PPRE-luciferase activity in a dose-dependent manner | completely abrogated the PPRE-luciferase activity | completely abrogated the PPRE-luciferase activity | unable to stimulate PPRE-luciferase activity |
